From ChEMBL document CHEMBL1158703, “Psychopharmacological profile of the alkaloid psychollatine as a 5HT2A/C serotonin modulator” (2005)
Active and inactive are the calls of the source.

What was measured:
[1] = test system: Mus musculus; experiment: Antidepressant activity in CF1 mouse assessed as decrease in duration of immobility at 15 mg/kg during final 4 mins of the 6 mins session by forced swimming test; assay type: functional
[2] = test system: Mus musculus; experiment: Anxiolytic activity against CF1 mouse assessed as increase in latency to enter in the dark compartment 0.85 mg/kg for 5 mins; assay type: functional, organism-based; parameters: dose 0.85 mg/kg
How it was run: (§1)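 Light/dark box with a small black compartment and a large white one lit at 400 lx. Male CF1 mice were acclimatised for ≥1 h under dim red light. Diazepam in 10% propylene glycol was given i.p. 30 min before testing. Picrotoxin 1 mg/kg i.p. in saline was given 30 min before treatment. Read-outs: latency to first entry and time spent in the light area. N = 8–22, ANOVA then SNK.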

[3] = test system: Mus musculus; experiment: Anticonvulsant activity against CF1 mouse assessed as protection against PTZ-induced convulsions at 20 mg/kg, ip for 60 mins; assay type: functional; conditions: route intraperitoneal
How it was run: (§2)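 Male adult CF1 mice (2 months at purchase, housed ≥2 weeks at 22 °C, 12 h light/dark). Drug given i.p. (0.1 mL/10 g); 30 min later PTZ 88 mg/kg s.c. Each mouse then observed singly for 60 min for clonic convulsions lasting >3 s. n = 10 per group. Fisher's exact test against vehicle (saline or 10% propylene glycol).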

[4] = test system: Mus musculus; experiment: Anticonvulsant activity against CF1 mouse assessed as protection against PTZ-induced convulsions at 0.8 mg/kg, ip for 60 mins; assay type: functional; conditions: route intraperitoneal; how it was run: as §2
[5] = test system: Mus musculus; experiment: Anxiolytic activity against CF1 mouse assessed as increase in time spent in light compartment at 0.85 mg/kg in presence of picrotoxin for 5 mins; assay type: functional, organism-based; parameters: dose 0.85 mg/kg; how it was run: as §1
[6] = test system: Mus musculus; experiment: Anxiolytic activity against CF1 mouse assessed as increase in number of crossings at 0.75 mg/kg after 30 mins in presence of picrotoxin by hole-board assay; assay type: functional, organism-based; parameters: dose 0.75 mg/kg
How it was run: (§3)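 Hole-board with photocell-counted head-dips; the board was marked into 16 squares of 10×10 cm. Male CF1 mice were acclimatised ≥1 h in dim light. Diazepam in 10% propylene glycol was given i.p. 30 min before testing. Picrotoxin 1 mg/kg i.p. was given 30 min before treatment. Head-dips, squares crossed and rearings were recorded over 5 min. N = 8–15, ANOVA then SNK.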

[7] = test system: Mus musculus; experiment: Anxiolytic activity against CF1 mouse assessed as increase in number of rearings at 0.75 mg/kg after 30 mins by hole-board assay; assay type: functional, organism-based; parameters: dose 0.75 mg/kg; how it was run: as §3
[8] = test system: Mus musculus; experiment: Anxiolytic activity against CF1 mouse assessed as increase in number of head dips at 0.75 mg/kg after 30 mins in presence of picrotoxin by hole-board assay; assay type: functional, organism-based; parameters: dose 0.75 mg/kg; how it was run: as §3
[9] = test system: Mus musculus; experiment: Anxiolytic activity against CF1 mouse assessed as increase in number of crossings at 0.75 mg/kg after 30 mins by hole-board assay; assay type: functional, organism-based; parameters: dose 0.75 mg/kg; how it was run: as §3
[10] = test system: Mus musculus; experiment: Effect on locomotory activity in CF1 mouse assessed as change in spontaneous activity at 0.75 and 0.85 mg/kg; assay type: functional, organism-based; parameters: dose 0.85 mg/kg
How it was run: (§4)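 Mice were habituated singly for 10 min in photocell activity cages and then dosed i.p. Diazepam was given in 10% propylene glycol. After 30 min, crossings were recorded for 15 min. n = 10–16, ANOVA then SNK.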

[11] = test system: Mus musculus; experiment: Anxiolytic activity against CF1 mouse assessed as increase in latency to enter in the dark compartment 0.85 mg/kg in presence of picrotoxin for 5 mins; assay type: functional, organism-based; parameters: dose 0.85 mg/kg; how it was run: as §1
[12] = test system: Mus musculus; experiment: Anxiolytic activity against CF1 mouse assessed as increase in time spent in light compartment at 0.85 mg/kg for 5 mins; assay type: functional, organism-based; parameters: dose 0.85 mg/kg; how it was run: as §1
[13] = test system: Mus musculus; experiment: Anxiolytic activity against CF1 mouse assessed as increase in number of rearings at 0.75 mg/kg after 30 mins in presence of picrotoxin by hole-board assay; assay type: functional, organism-based; parameters: dose 0.75 mg/kg; how it was run: as §3
[14] = test system: Mus musculus; experiment: Anxiolytic activity against CF1 mouse assessed as increase in number of head dips at 0.75 mg/kg after 30 mins by hole-board assay; assay type: functional, organism-based; parameters: dose 0.75 mg/kg; how it was run: as §3
[15] = test system: Mus musculus; experiment: Effect on locomotory activity in CF1 mouse assessed as change in spontaneous activity at 3 to 30 mg/kg; assay type: functional, organism-based; how it was run: as §4
[16] = test system: Mus musculus; experiment: Anxiolytic activity against CF1 mouse assessed as suppression of oxotremorine-treated tremors at 3 mg/kg; assay type: functional, organism-based; parameters: dose 3 mg/kg
How it was run: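 Mice received treatment i.p. 30 min before oxotremorine 0.5 mg/kg in saline. Each mouse was then placed alone in a transparent cage immediately after injection and tremor was scored. Data given as median (interquartile range); Kruskal–Wallis then Mann–Whitney U against saline + oxotremorine.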

[17] = test system: Mus musculus; experiment: Effect on short term memory of CF1 mouse assessed as reduction in latency during aquisition at 0.15 mg/kg by passive avoidance test; assay type: functional
[18] = test system: Mus musculus; experiment: Effect on long term memory of CF1 mouse assessed as reduction in latency during aquisition at 0.15 mg/kg by passive avoidance test; assay type: functional
How it was run: (§5)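 Step-down inhibitory avoidance in male CF1 mice. Training used a 0.3 mA scrambled footshock for 15 s on stepping down. The test session was 24 h later without shock, with a 300 s cutoff. For acquisition effects, drug (MK-801 or diazepam in 10% propylene glycol, i.p.) was given 30 min before training; the post-training group was dosed immediately after training. N = 20, medians (IQR).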

[19] = test system: Mus musculus; experiment: Antidepressant activity in CF1 mouse assessed as decrease in duration of immobility at 0.15 mg/kg during final 4 mins of the 6 mins session by forced swimming test; assay type: functional
How it was run: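 Male adult CF1 mice, dosed i.p. Each mouse made to swim for 6 min in a 30 cm diameter cylinder holding 20 cm of water at 25 ± 1 °C. Immobility time was scored over the last 4 min. N = 10 per group, mean ± SEM, ANOVA against saline.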

[20] = test system: Mus musculus; experiment: Effect on short term memory of CF1 mouse assessed as reduction in step down latency at 0.15 mg/kg by passive avoidance test; assay type: functional
[21] = test system: Mus musculus; experiment: Effect on long term memory of CF1 mouse assessed as reduction in step down latency at 0.15 mg/kg by passive avoidance test; assay type: functional; how it was run: as §5

Q: How did the Activity [1] turn out when `CN(C)CCCN1c2ccccc2CCc2ccccc21` [IMIPRAMINE] was run?
A: 46.05 s

Q: What does the source list for `CN1C(=O)CN=C(c2ccccc2)c2cc(Cl)ccc21` [DIAZEPAM]?
A: Activity [2]: Active; Activity [3]: 0%; Activity [4]: 10%; Activity [5]: inactive; Activity [6]: inactive; Activity [7]: Active; Activity [8]: inactive; Activity [9]: Active; Activity [10]: inactive; Activity [11]: inactive; Activity [12]: Active; Activity [13]: inactive; Activity [14]: Active; Activity [15]: inactive

Q: For `CN1[C@@H]2C[C@@H](OC(=O)[C@H](CO)c3ccccc3)C[C@H]1[C@@H]1O[C@@H]12`, which Activity [16] is on record?
A: Active

Q: What does the source list for `CCC1(c2ccccc2)C(=O)NC(=O)NC1=O` [PHENOBARBITAL]?
A: Activity [3]: 0%; Activity [4]: 10%

Q: With `C[C@]12N[C@H](Cc3ccccc31)c1ccccc12` [DIZOCILPINE] as the compound, how does the Activity [17] read?
A: 8.4 s

Q: What about the Activity [18] of the same compound?
A: 6 s

Q: And the Activity [19]?
A: 33.36 s

Q: What about the Activity [20] of the same compound?
A: 16.5 s

Q: What about the Activity [21] of the same compound?
A: 6.2 s
